Screening results as filed in PubChem.
M4 antag – blocks acetylcholine activation of human M4 receptor; inhibition, % at 3 µM; CHO-hM4 cells, ACh EC80, Fluo-8 calcium fluorescence; 0.73% of 360,000 active;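 active means inhibition above its plate's cutoff, the mean inhibition of sample wells plus 3 SD, cut at about 27% in these data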;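 further: 0% = acetylcholine EC80 with DMSO and 100% = DMSO without agonist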
CHRM5 antagonist – antagonists of human muscarinic M5 receptor (CHRM5); CHO-hM5 cells, Fluo-8 calcium fluorescence, ACh EC80; 0.59% of 360,000 active; inhibition, % at 3 µM; AID 624040;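 active means inhibition above a per-plate cutoff, the mean of that plate's test compounds plus 3 SD, cut at about 27% in these data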;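 further: 0% = acetylcholine EC80 with DMSO and 100% = DMSO without agonist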
Target sequence (P08912 whole entry, looked up): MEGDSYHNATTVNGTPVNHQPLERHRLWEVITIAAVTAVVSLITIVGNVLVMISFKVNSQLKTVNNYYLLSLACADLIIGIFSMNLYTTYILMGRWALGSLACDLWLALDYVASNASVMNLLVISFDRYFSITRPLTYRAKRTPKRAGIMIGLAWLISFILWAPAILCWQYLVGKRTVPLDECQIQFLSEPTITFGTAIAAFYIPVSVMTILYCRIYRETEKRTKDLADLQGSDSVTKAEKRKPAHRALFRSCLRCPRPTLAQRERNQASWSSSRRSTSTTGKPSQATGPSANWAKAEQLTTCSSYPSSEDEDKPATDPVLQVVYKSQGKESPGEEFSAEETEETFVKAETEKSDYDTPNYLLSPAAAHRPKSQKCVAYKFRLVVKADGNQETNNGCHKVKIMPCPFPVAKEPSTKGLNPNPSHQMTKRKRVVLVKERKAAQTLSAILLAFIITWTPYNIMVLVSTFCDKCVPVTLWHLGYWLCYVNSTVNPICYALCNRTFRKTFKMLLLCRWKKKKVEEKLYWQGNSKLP
M5 ag – CHRM5 agonism in calcium assay | CHO-K1 hM5 cells, Fluo-8 calcium fluorescence; 0% DMSO wells, 100% maximal acetylcholine response | activation, % at 3 µM | 0.19% of 360,000 active | AID 624037;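 active means activation above the run's mean over test compounds plus 3 SD, cut at about 23% in these data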;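 further: signal is peak over basal fluorescence ratio across the kinetic read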
CHRM4 agonist – agonists of human muscarinic M4 receptor (CHRM4) | P08173 | CHO-K1 hM4/Gqi5, Fluo-8 calcium fluorescence; vehicle 0%, full acetylcholine response 100% | 0.14% of 360,000 active | activation, % at 3 µM;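 active means activation above the run mean over all test wells plus 3 SD, cut at about 32% in these data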;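 further: peak over basal fluorescence ratio per well then scaled between controls; 0% = DMSO wells and 100% = acetylcholine at EC100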
CHRM4 PAM – CHRM4 positive allosteric modulation | CHO-K1 hM4/Gqi5, Fluo-8 calcium fluorescence, ACh EC20; 0% = ACh EC20, 100% = maximal ACh | 0.4% of 360,000 active | activation, % at 3 µM | P08173 | AID 624126;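 active means activation above its plate's cutoff, the mean activation of sample wells plus 3 SD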
CHRM5 PAM – positive allosteric modulators of human muscarinic M5 receptor. P08912. CHO-K1 hM5, Fluo-8 calcium, ACh EC20 PAM; 0% = ACh EC20, 100% = ACh EC100. activation, % at 3 µM. 0.3% of 360,000 active;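 active means activation above the run cutoff, the mean activation of all test compounds plus 3 SD, cut at about 18% in these data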
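system = human M5 receptor in CHO-K1 cells | compound = one concentration, 3 µM final (nominal) | schedule = Post-acetylcholine fluorescence recording 140 s | signal = Fluo-8 calcium dye fluorescence, kinetic read | benchmarks = low control EC20 acetylcholine (0%), high control EC100 acetylcholine (100%) | repeats = singlicate, one well per test compound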
* hit, by the source's call. Only some compounds are listed: those with a hit (about 1.9% of all), similar ones and a draw of the others.

SMILES	M4 antag	CHRM5 antagonist	M5 ag	CHRM4 agonist	CHRM4 PAM	CHRM5 PAM
C=CCN1CC[C@]23c4c5ccc(O)c4OC2C(O)C=CC3[C@H]1C5 (stereo partly specified)	-15	3	2	0	2	1
CCN1C(=O)CC(c2cccnc2)=Nc2ccccc21	2	-2	5	2	-6	19*
COC(=O)C1=C(c2ccc(C(C)=O)cc2)C[C@@H]2CC[C@H]1N2C(=O)NCc1ccc(C(F)(F)F)cc1	2	13	38*	36*	-6	-19
C[C@@H]1CN([C@H](C)CO)C(=O)CCCn2nncc2CO[C@@H]1CN(C)C(=O)Oc1ccc2ccccc2c1	-11	-1	-2	1	8	2
COc1cc(C2c3cc4c(cc3CC3COC(=O)C32)OCO4)cc(OC)c1OC (stereo unspecified)	-9	1	-1	1	3	6
O=c1[nH]c2ccccc2n1C1CCN(Cc2ccc(-c3nc4ccc(F)cc4nc3-c3ccccc3)cc2)CC1	2	13	7	3	-1	-13
O=C1OC(c2ccc(Br)cc2)=N/C1=C\N1CC2CC(C1)c1cccc(=O)n1C2 (stereo unspecified)	5	-1	-12	0	-6	4
O=C1NC(=O)C(=Cc2ccc(-c3ccc(Cl)cc3)o2)C(=O)N1	-4	-12	-2	1	17	22*
O=C(O)C1CN2CCC1CC2 (stereo unspecified)	10	-1	37*	1	1	-10
CN1/C(=C\C=C2C(=O)NC(=O)NC2=O)C(C)(C)c2ccccc21	10	10	14	17	-17	-18
Clc1ccccc1CNC1CN2CCC1CC2 (stereo unspecified)	17	32*	-8	0	-10	-18
COc1ccc(C(=O)C2CCCN(CCc3ccccc3)C2)cc1OC (stereo unspecified)	8	4	-3	1	-12	-7
CCOP(=O)(NC(C)C)Oc1ccc(SC)c(C)c1 (stereo unspecified)	-7	15	0	0	10	1
CCOC(=O)[C@]12Cc3ccc(C)cc3[C@H]1N(C1CCCCC1)C(=O)c1ccccc12	6	6	11	-3	2	13
COC(=O)C1=C(c2ccc(F)cc2F)C[C@@H]2CC[C@H]1N2C	29*	21	-12	1	-18	-38
CC(Cc1ccccc1Sc1ccccc1)N(C)C (stereo unspecified)	92*	99*	-7	3	-40	-21
C[C@H]1CC[C@@H]2N(C1)C[C@H]1[C@@H]3C[C@H]4[C@@H](CC(=O)[C@H]5C[C@@H](O)CC[C@@]54C)[C@@H]3CC[C@H]1[C@]2(C)O	85*	1	-6	1	-18	-8
O=C1NC(=O)N(c2cccc(Cl)c2)C(=O)/C1=C\c1ccc(Sc2nc3ccccc3[nH]2)o1	6	18	36*	25	-7	-24
Cc1cc(-c2ccccc2)cc(-c2ccccc2)[n+]1CCc1ccccc1	38*	18	-9	2	-7	-28
CCCCCCn1c(O)c(C=Nc2c(C)n(C)n(-c3ccccc3)c2=O)c(=O)[nH]c1=O	-8	19	-4	-1	12	25*
COc1ccc(C(=O)C2CCCN(C3CSCCSC3)C2)cc1OC (stereo unspecified)	39*	9	-19	2	-27	-16
